Data from ChEMBL document CHEMBL1212911, “Identification of potent and selective amidobipyridyl inhibitors of protein kinase D” (J Med Chem, 2010).

How the values were obtained:
[1] = biological target: T1, Serine/threonine-protein kinase D1 (Homo sapiens, UniProt Q15139); test: Inhibition of PKD1 by TR-FRET assay
T1 sequence (Q15139 whole entry): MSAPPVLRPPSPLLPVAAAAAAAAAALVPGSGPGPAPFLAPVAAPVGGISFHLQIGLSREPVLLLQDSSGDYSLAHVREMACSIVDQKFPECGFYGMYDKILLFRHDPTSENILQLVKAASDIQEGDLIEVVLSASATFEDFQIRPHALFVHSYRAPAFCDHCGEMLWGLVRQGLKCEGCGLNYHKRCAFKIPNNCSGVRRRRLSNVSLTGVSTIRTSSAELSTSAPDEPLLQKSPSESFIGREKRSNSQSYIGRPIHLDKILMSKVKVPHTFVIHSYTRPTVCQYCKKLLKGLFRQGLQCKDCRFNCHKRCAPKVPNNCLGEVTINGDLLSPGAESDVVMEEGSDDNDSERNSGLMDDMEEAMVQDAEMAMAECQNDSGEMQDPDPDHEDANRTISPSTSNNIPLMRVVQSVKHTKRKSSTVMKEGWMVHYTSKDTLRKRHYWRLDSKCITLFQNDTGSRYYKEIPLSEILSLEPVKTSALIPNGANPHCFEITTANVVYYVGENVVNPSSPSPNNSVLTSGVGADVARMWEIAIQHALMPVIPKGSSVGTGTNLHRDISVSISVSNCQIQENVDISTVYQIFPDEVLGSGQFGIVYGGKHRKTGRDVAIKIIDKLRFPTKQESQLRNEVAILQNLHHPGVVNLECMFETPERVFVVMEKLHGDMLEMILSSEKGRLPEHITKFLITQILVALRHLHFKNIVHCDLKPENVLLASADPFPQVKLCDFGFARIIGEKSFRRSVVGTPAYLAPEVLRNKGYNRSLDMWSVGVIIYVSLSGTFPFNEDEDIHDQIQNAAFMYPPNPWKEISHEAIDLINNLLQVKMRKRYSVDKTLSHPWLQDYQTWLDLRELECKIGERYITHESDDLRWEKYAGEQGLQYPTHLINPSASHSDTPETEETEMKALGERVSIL
How it was run: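 Full-length wild-type PKD1 expressed and purified from Sf9 cells, 0.2 μg/mL, in 35 mM Tris-HCl pH 7.5, 5 mM MgCl2, 0.02% Tween-20, 20 μM ATP, 1 mM DTT. Reaction started with 2 μM biotinylated syntide-2 and run 50 min at room temperature. Stopped with EDTA plus europium anti-rabbit IgG, anti-phospho-syntide-2 antibody and streptavidin-APC. LANCE TR-FRET 665/615 ratio read after 1 h. 11-point curves in triplicate gave IC50.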

[2] = biological target: T2, Serine/threonine-protein kinase D2 (Homo sapiens, UniProt Q9BZL6); test: Inhibition of PKD2 by TR-FRET assay
T2 sequence (Q9BZL6 whole entry): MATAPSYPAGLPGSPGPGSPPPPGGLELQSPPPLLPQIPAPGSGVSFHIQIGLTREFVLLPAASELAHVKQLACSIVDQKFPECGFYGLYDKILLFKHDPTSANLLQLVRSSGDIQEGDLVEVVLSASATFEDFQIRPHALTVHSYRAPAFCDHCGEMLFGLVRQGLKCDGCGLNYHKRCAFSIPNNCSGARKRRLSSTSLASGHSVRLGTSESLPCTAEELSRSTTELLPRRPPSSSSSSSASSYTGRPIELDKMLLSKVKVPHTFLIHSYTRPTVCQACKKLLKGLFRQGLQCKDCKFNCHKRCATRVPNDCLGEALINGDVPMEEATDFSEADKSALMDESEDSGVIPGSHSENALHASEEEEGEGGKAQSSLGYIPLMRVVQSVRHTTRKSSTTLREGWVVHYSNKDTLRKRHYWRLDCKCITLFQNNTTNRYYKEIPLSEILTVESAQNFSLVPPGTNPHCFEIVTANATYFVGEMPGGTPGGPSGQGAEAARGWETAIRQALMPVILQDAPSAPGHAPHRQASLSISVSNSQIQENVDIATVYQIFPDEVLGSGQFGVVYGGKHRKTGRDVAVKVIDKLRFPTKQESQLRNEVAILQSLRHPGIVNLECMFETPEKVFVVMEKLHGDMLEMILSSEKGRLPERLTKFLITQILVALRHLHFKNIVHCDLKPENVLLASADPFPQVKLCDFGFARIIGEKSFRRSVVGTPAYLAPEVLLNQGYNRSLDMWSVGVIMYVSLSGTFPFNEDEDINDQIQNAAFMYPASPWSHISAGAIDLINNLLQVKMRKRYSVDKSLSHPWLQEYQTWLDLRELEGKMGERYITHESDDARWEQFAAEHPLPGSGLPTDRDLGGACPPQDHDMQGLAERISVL

[3] = biological target: T1, Serine/threonine-protein kinase D1; test: Inhibition of PKD1 assessed as inhibition of HDAC5 neuclear export
How it was run: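 Neonatal rat ventricular myocytes infected with adenovirus encoding GFP-HDAC5 and plated on gelatin-coated wells. Cells exposed to compound and stimulated with PGF2α for 2 h, then fixed. Cytoplasmic versus nuclear GFP intensity quantified by high-content imaging.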

[4] = Cmax in rats after 5 mg/kg oral dose; assay type: ADME, organism-based; set-up: dose 5 mg/kg, route oral; details: Sprague-Dawley, rat, in vivo
[5] = Oral bioavailability in Sprague-Dawley rat at 5 mg/kg; assay type: ADME, organism-based; details: in vivo
How it was run: (§1)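 Rats dosed iv 2 mg/kg (n = 2) or po 5 mg/kg (n = 3) in 10% NMP, 10% Cremophor, 80% pH 4.63 buffer. PK parameters derived from iv dosing, reported as mean ± SD.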

[6] = AUC (0 to 8 hrs) in Sprague-Dawley rat at 5 mg/kg, po; assay type: ADME, organism-based; set-up: time < 8 hr, dose 5 mg/kg, route oral; details: plasma
[7] = Volume of distribution at steady state in Sprague-Dawley rat at 2 mg/kg, iv and 5 mg/kg, po; assay type: ADME, organism-based; details: in vivo, read-out: Vdss; how it was run: as §1
[8] = Half life in rats after 2 mg/kg intravenous dose; assay type: ADME, organism-based; set-up: dose 2 mg/kg, route intravenous; details: Sprague-Dawley, rat, in vivo; how it was run: as §1
[9] = Clearance in Sprague-Dawley rat at 2 mg/kg, iv and 5 mg/kg, po; assay type: ADME, organism-based; details: in vivo; how it was run: as §1

SMILES	IC50 [1] [nM]	IC50 [2] [nM]	EC50 [3] [nM]	Cmax [4] [nM]	bioavailability [5] [%]	AUC(0-t) at 8 h [6] [µM·h]	Vd [7] [L/kg]	half-life [8] [h]	clearance [9] [mL/min/kg]
NC(=O)c1cc(-c2ccnc(NC3CCCCC3)c2)nc(N2CCOCC2)c1	> 1000								
Cn1ccc(Nc2cc(-c3cc(C#N)cc(N4CCNCC4)n3)ccn2)n1		68	428						
FC(F)(F)c1cc(-c2ccnc(NC3CCCCC3)c2)nc(N2CCNCC2)c1			342	251	31	0.73			
c1cc(-c2cc(-c3cn[nH]c3)cc(N3CCNCC3)n2)cc(NC2CCOCC2)n1	< 1	2	234						
O=C1NCc2c1cc(N1CCNCC1)nc2-c1ccnc(NC2CCCCC2)c1	1		115						
CCNc1cc(-c2cc(C(N)=O)cc(N3CCNCC3)n2)ccn1	4	31	> 1000						
FC(F)c1cc(-c2ccnc(NC3CCCCC3)c2)nc(N2CCNCC2)c1	17	76	568						
CC(C)Nc1cc(-c2cc(C(N)=O)cc(N3CCNCC3)n2)ccn1	1	8	438						
c1cc(-c2cc(-c3cn[nH]c3)cc(N3CCNCC3)n2)cc(NC2CCCCC2)n1	< 1	1	17						
NC(=O)c1cc(-c2ccnc(Nc3ccccc3Cl)c2)nc(N2CCNCC2)c1	1	8	478						
CC(C)Nc1cc(-c2cc(-c3cn[nH]c3)cc(N3CCNCC3)n2)ccn1	< 1	2	92						
c1cc(-c2cc(-c3cc[nH]n3)cc(N3CCNCC3)n2)cc(NC2CCCCC2)n1	4	62	704						
O=C1NCc2c1cc(-c1ccnc(NC3CCCCC3)c1)nc2N1CCNCC1	35		> 1000	31	5	0.1	35	6.2	86
N#Cc1cc(-c2ccnc(Nc3ccccc3)c2)nc(N2CCNCC2)c1	5	35	378	231	18	1.1	7.8	3.1	31
Cn1ccc(Nc2cc(-c3cc(C(N)=O)cc(N4CCNCC4)n3)ccn2)n1	1	7	674						
CN1CCN(c2cc(C(N)=O)cc(-c3ccnc(NC4CCCCC4)c3)n2)CC1	25	238	752						
NC(=O)c1cc(-c2ccnc(NC3CCOCC3)c2)nc(N2CCNCC2)c1	1	9	> 1000						
NC(=O)c1cc(-c2ccnc(Nc3ccccc3)c2)nc(N2CCNCC2)c1	1	1	24						

The remaining lines, values ahead:

IC50 [1] [nM]	IC50 [2] [nM]	EC50 [3] [nM]	Cmax [4] [nM]	bioavailability [5] [%]	AUC(0-t) at 8 h [6] [µM·h]	Vd [7] [L/kg]	half-life [8] [h]	clearance [9] [mL/min/kg]	SMILES
		679							C[C@@H]1CN(c2cc(C(N)=O)cc(-c3ccnc(NC4CCCCC4)c3)n2)CCN1
14	168	> 1000							NC(=O)c1cc(-c2ccnc(NC3CCCCC3)c2)nc(N2CCCC(N)C2)c1 (centres undefined)
68	540	> 1000							NC(=O)c1cc(N[C@H]2CCNC2)nc(-c2ccnc(NC3CCCCC3)c2)c1
55	427	> 1000							CC1(C)CN(c2cc(C(N)=O)cc(-c3ccnc(NC4CCCCC4)c3)n2)CCN1
2	18	> 1000							NC(=O)c1cc(N[C@@H]2CCNC2)nc(-c2ccnc(NC3CCCCC3)c2)c1
6	59	202							NC(=O)c1cc(-c2ccnc(NC3CCCC3)c2)nc(N2CCNCC2)c1
8	86	831							C[C@H]1CN(c2cc(C(N)=O)cc(-c3ccnc(NC4CCCCC4)c3)n2)CCN1
46	212	> 1000							NCC1CCN(c2cc(C(N)=O)cc(-c3ccnc(NC4CCCCC4)c3)n2)CC1
